Columns and labels:
Type in all cases: functional
Pseudomonas aeruginosa = assay: Antibacterial activity against Pseudomonas aeruginosa […] incubated for 16 to 20 hrs by microdilution method
Method in brief: (§1)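 CLSI broth microdilution. 2-fold serial dilutions were made in cation-adjusted Mueller–Hinton broth, with 5% lysed horse blood added for Streptococcus strains, in triplicate. Inoculum 5×10^5 CFU/mL. Plates incubated 36 °C for 16–20 h. MIC taken as the lowest concentration visibly inhibiting growth.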

Escherichia coli = assay: Antibacterial activity against Escherichia coli ATCC 25922 incubated for 16 to 20 hrs by microdilution method; method in brief: as §1
Klebsiella aerogenes = assay: Antibacterial activity against Enterobacter aerogenes ATCC 35029 incubated for 16 to 20 hrs by microdilution method; method in brief: as §1
Klebsiella pneumoniae = assay: Antibacterial activity against Klebsiella pneumoniae ATCC 700603 incubated for 16 to 20 hrs by microdilution method; method in brief: as §1
Enterococcus faecium = assay: Antibacterial activity against Enterococcus faecium NCTC 7171 incubated for 16 to 20 hrs by microdilution method; method in brief: as §1
Acinetobacter baumannii = assay: Antibacterial activity against Acinetobacter baumannii ATCC 17961 incubated for 16 to 20 hrs by microdilution method; method in brief: as §1

Row | MIC (Pseudomonas aeruginosa) [µg/mL] | MIC (Escherichia coli) [µg/mL] | MIC (Klebsiella aerogenes) [µg/mL] | MIC (Klebsiella pneumoniae) [µg/mL] | MIC (Enterococcus faecium) [µg/mL] | MIC (Acinetobacter baumannii) [µg/mL] | SMILES
1 | ≥ 16 | ≥ 16 | ≥ 16 | ≥ 16 | ≥ 8 | ≥ 16 | O=C(O)c1cccc(-n2c(/C=C/c3ccc(F)c(F)c3)nc3ccccc3c2=O)c1
2 | ≥ 16 | ≥ 16 | ≥ 16 | ≥ 16 | ≥ 8 | ≥ 16 | COC(=O)CCNC(=O)c1cccc(-n2c(/C=C/c3ccc(C#N)cc3)nc3ccccc3c2=O)c1
3 | ≥ 16 | ≥ 16 | ≥ 16 | ≥ 16 | ≥ 8 | ≥ 16 | N#Cc1ccc(/C=C/c2nc3cc(N)ccc3c(=O)n2-c2cccc(C(=O)O)c2)cc1
4 | ≥ 16 | ≥ 16 | ≥ 16 | ≥ 16 | ≥ 8 | ≥ 16 | CC(C)Nc1cccc(-n2c(/C=C/c3ccc(C#N)cc3)nc3ccccc3c2=O)c1
5 | ≥ 16 | ≥ 16 | ≥ 16 | ≥ 16 | ≥ 8 | ≥ 16 | NC(=O)c1cccc(-n2c(/C=C/c3ccc(F)cc3)nc3ccccc3c2=O)c1
6 | ≥ 16 | ≥ 16 | ≥ 16 | ≥ 16 | ≥ 8 | ≥ 16 | N#Cc1ccc(/C=C/c2nc3ccccc3c(=O)n2-c2cccc(C(=O)NCc3cccnc3)c2)cc1
7 | ≥ 16 | ≥ 16 | ≥ 16 | ≥ 16 | ≥ 8 | ≥ 16 | CS(=O)(=O)NCc1cccc(-n2c(/C=C/c3ccc(C#N)cc3)nc3ccccc3c2=O)c1
8 | ≥ 16 | ≥ 16 | ≥ 16 | ≥ 16 | ≥ 8 | ≥ 16 | O=c1c2cnccc2nc(/C=C/c2ccc(F)cc2)n1-c1cccc(O)c1
9 | ≥ 16 | ≥ 16 | ≥ 16 | ≥ 16 | ≥ 8 | ≥ 16 | COC(=O)Cc1ccc(/C=C/c2nc3ccccc3c(=O)n2-c2cccc(C(=O)O)c2)cc1
10 | ≥ 16 | ≥ 16 | ≥ 16 | ≥ 16 | ≥ 8 | ≥ 16 | O=C(NCCO)c1cccc(-n2c(/C=C/c3ccc(F)cc3)nc3ccccc3c2=O)c1
11 | ≥ 16 | ≥ 16 | ≥ 16 | ≥ 16 | ≥ 8 | ≥ 16 | N#Cc1ccc(/C=C/c2nc3ccccc3c(=O)n2-c2cccc(C(=O)NCCC(=O)O)c2)cc1
12 | ≥ 16 | ≥ 16 | ≥ 16 | ≥ 16 | ≥ 8 | ≥ 16 | CS(=O)(=O)c1ccc(/C=C/c2nc3ccccc3c(=O)n2-c2cccc(C(=O)O)c2)cc1
13 | ≥ 16 | ≥ 16 | ≥ 16 | ≥ 16 | ≥ 8 | ≥ 16 | COc1ncccc1CNc1cccc(-n2c(/C=C/c3ccc(C#N)cc3)nc3ccccc3c2=O)c1
14 | ≥ 16 | ≥ 16 | ≥ 16 | ≥ 16 | ≥ 8 | ≥ 16 | O=c1c2cnccc2nc(/C=C/c2ccc(Cl)cc2)n1-c1cccc(O)c1
15 | ≥ 16 | ≥ 16 | ≥ 16 | ≥ 16 | ≥ 8 | ≥ 16 | N#Cc1ccc(/C=C/c2nc3ccncc3c(=O)n2-c2cccc(O)c2)cc1
16 | ≥ 16 | ≥ 16 | ≥ 16 | ≥ 16 | ≥ 8 | ≥ 16 | N#Cc1ccc(/C=C/c2nc3ccccc3c(=O)n2-c2cccc(CC(=O)O)c2)cc1
17 | ≥ 16 | ≥ 16 | ≥ 16 | ≥ 16 | ≥ 8 | ≥ 16 | O=C(O)c1cccc(-n2c(/C=C/c3ccc(F)cc3)nc3ccncc3c2=O)c1
18 | ≥ 16 | ≥ 16 | ≥ 16 | ≥ 16 | ≥ 8 | ≥ 16 | O=C(O)c1cccc(-n2c(/C=C/c3ccc(C#CCO)cc3)nc3ccccc3c2=O)c1
19 | ≥ 16 | ≥ 16 | ≥ 16 | ≥ 16 | ≥ 8 | ≥ 16 | O=C(O)c1cccc(-n2c(/C=C/c3ccc(F)c(Cl)c3)nc3ccccc3c2=O)c1
20 | ≥ 16 | ≥ 16 | ≥ 16 | ≥ 16 | ≥ 8 | ≥ 16 | CC(=O)Oc1ccc(-n2c(/C=C/c3ccc([N+](=O)[O-])cc3)nc3ccccc3c2=O)cc1
21 | ≥ 16 | ≥ 16 | ≥ 16 | ≥ 16 | ≥ 8 | ≥ 16 | CC(=O)OCc1cccc(-n2c(/C=C/c3ccc(C#N)cc3)nc3ccccc3c2=O)c1
22 | ≥ 16 | ≥ 16 | ≥ 16 | ≥ 16 | ≥ 8 | ≥ 16 | O=C(O)c1cccc(-n2c(/C=C/c3ccc(Cl)cc3)nc3ccncc3c2=O)c1
23 | ≥ 16 | ≥ 16 | ≥ 16 | ≥ 16 | ≥ 8 | ≥ 16 | NC(=O)c1cccc(-n2c(/C=C/c3ccc(F)cc3)nc3ccncc3c2=O)c1

Row | SMILES | MIC (Pseudomonas aeruginosa) [µg/mL] | MIC (Escherichia coli) [µg/mL] | MIC (Klebsiella aerogenes) [µg/mL] | MIC (Klebsiella pneumoniae) [µg/mL] | MIC (Enterococcus faecium) [µg/mL] | MIC (Acinetobacter baumannii) [µg/mL]
24 | O=c1c2ccccc2nc(/C=C/c2ccc([N+](=O)[O-])cc2)n1-c1ccc(O)cc1 | ≥ 16 | ≥ 16 | ≥ 16 | ≥ 16 | ≥ 8 | ≥ 16
25 | Cc1ccc(/C=C/c2nc3ccccc3c(=O)n2-c2cccc(O)c2)cc1 | ≥ 16 | ≥ 16 | ≥ 16 | ≥ 16 | ≥ 8 | ≥ 16
26 | N#Cc1ccc(/C=C/c2nc3ccccc3c(=O)n2-c2cccc([N+](=O)[O-])c2)cc1 | ≥ 16 | ≥ 16 | ≥ 16 | ≥ 16 | ≥ 8 | ≥ 16
27 | N#Cc1ccc(/C=C/c2nc3ccccc3c(=O)n2-c2cc[nH]n2)cc1 | ≥ 16 | ≥ 16 | ≥ 16 | ≥ 16 | ≥ 8 | ≥ 16
28 | O=c1c2ccccc2nc(/C=C/c2cccc([N+](=O)[O-])c2)n1-c1cccc(O)c1 | ≥ 16 | ≥ 16 | ≥ 16 | ≥ 16 | ≥ 8 | ≥ 16
29 | O=c1c2ccccc2nc(/C=C/c2ccc([N+](=O)[O-])cc2)n1-c1cccc(O)c1 | ≥ 16 | ≥ 16 | ≥ 16 | ≥ 16 | ≥ 8 | ≥ 16
30 | O=c1c2ccccc2nc(/C=C/c2ccc([N+](=O)[O-])cc2)n1-c1ccccc1O | ≥ 16 | ≥ 16 | ≥ 16 | ≥ 16 | ≥ 8 | ≥ 16
31 | O=c1c2ccccc2nc(/C=C/C2CCCCC2)n1-c1cccc(O)c1 | ≥ 16 | ≥ 16 | ≥ 16 | ≥ 16 | ≥ 8 | ≥ 16
32 | O=c1c2cc(O)ccc2nc(/C=C/c2ccc(F)cc2)n1-c1cccc(O)c1 | ≥ 16 | ≥ 16 | ≥ 16 | ≥ 16 | ≥ 8 | ≥ 16

From ChEMBL document CHEMBL3817745, “Structure-Activity Relationship for the 4(3H)-Quinazolinone Antibacterials” (J Med Chem, 2016)
